# Assay results reported in ChEMBL document CHEMBL1145061, “New potential uroselective NO-donor alpha1-antagonists” (J Med Chem, 2003).
# Tests used:
# [1] = molecular target: T1, Alpha-1A adrenergic receptor (Rattus norvegicus, UniProt P43140); test: Functional Alpha-1A adrenergic receptor antagonistic activity of noradrenaline induced contractions in prostatic portion of rat vas deferens; assay type: tissue-based; conditions: read-out: pA2 (converted)
# T1 sequence (P43140 whole entry): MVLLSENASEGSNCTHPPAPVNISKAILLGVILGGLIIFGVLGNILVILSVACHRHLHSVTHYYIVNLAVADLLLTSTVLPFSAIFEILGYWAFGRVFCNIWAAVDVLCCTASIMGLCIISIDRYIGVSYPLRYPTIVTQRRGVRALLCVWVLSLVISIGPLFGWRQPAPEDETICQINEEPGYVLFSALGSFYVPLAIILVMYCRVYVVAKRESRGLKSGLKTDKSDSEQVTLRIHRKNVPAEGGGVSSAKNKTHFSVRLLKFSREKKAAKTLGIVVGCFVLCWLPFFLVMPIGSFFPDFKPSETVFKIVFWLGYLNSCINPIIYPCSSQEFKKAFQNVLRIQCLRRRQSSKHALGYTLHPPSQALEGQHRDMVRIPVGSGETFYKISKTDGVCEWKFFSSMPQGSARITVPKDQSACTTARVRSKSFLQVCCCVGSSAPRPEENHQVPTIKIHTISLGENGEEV
# Method in brief: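 Rat vas deferens, prostatic portion. Cumulative noradrenaline concentration-response curves were run with and without antagonist. pA2 came from 6-14 determinations. Where two antagonist concentrations were used and gave similar pA2, antagonism was taken as competitive; otherwise an apparent pA2 was taken at one concentration. Where NO relaxation appeared, 1 µM ODQ was added at least 10 min before the antagonist.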
# [2] = molecular target: T2, Adrenergic receptor alpha-2 (Rattus norvegicus, UniProt P22086+P19328+P22909); test: Inhibition of [3H]- rauwolscine binding to alpha-2 adrenergic receptor in membrane of rat cerebral cortex; assay type: tissue-based
# T2 sequence (P22086 whole entry): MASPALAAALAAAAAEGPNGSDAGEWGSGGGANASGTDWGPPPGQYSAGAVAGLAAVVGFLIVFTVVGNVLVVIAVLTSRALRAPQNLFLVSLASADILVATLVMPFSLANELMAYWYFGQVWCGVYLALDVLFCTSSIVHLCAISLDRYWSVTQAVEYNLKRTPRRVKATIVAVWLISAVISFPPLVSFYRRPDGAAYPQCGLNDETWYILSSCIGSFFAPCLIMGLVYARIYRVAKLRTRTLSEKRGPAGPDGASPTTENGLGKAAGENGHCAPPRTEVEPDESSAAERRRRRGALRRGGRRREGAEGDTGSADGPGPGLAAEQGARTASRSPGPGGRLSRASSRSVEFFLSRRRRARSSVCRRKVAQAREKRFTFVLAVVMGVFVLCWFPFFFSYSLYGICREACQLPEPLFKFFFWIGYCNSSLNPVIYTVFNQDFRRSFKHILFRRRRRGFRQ
# T2 sequence (P19328 whole entry): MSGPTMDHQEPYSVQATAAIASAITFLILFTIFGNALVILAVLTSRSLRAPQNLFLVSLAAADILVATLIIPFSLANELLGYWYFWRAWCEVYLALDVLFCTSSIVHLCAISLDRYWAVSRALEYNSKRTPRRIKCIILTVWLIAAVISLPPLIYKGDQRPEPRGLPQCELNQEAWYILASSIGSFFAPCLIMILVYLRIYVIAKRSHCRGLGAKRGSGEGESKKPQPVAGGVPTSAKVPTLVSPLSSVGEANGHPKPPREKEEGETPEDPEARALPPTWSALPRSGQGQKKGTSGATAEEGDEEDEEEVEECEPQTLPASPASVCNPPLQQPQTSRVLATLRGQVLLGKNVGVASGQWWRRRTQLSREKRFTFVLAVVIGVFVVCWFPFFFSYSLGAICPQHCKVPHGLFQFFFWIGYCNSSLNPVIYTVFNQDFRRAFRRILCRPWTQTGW
# T2 sequence (P22909 whole entry): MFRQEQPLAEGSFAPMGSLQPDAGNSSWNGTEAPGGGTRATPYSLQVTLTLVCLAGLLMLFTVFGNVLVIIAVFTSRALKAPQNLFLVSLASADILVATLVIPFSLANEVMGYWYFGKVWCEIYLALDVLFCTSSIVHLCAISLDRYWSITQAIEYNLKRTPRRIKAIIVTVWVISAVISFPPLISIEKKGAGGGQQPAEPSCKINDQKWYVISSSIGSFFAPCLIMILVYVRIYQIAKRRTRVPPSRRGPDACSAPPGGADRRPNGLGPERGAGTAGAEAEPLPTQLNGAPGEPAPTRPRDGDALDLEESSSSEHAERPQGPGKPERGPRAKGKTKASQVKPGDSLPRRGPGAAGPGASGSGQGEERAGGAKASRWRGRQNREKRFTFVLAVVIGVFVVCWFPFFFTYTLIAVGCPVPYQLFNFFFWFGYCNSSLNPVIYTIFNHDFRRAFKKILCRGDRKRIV
# Method in brief: (§1)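 Native α2 receptors in rat cerebral cortex membranes, competition binding with [3H]rauwolscine.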
# [3] = molecular target: T3, Alpha-1A adrenergic receptor (Homo sapiens, UniProt P35348); test: Inhibition of [3H]prazosin binding to cloned human Alpha-1A adrenergic receptor in CHO cells (chinese hamster ovary cells); assay type: cell-based
# T3 sequence (P35348 whole entry): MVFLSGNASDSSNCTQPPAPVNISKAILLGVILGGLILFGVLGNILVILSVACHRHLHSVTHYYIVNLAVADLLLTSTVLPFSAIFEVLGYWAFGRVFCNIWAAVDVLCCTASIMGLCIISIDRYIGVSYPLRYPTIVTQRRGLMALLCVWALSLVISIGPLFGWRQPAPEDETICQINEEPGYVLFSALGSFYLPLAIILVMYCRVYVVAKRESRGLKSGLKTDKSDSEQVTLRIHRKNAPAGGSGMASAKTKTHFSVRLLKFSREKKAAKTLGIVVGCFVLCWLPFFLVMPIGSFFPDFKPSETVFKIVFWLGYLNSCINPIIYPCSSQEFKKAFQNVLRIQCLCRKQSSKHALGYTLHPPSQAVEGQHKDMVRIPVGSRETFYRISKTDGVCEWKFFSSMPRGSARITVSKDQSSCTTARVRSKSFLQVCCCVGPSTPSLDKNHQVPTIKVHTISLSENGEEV
# Method in brief: (§2)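 Membranes from CHO cells expressing cloned human α1a, α1b or α1d subtypes, [3H]prazosin competition binding.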
# [4] = Thiol induced NO generation, through griess reaction expressed as % NO2- in presence of 5*10e-4 M L-cysteine
# Method in brief: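 Compound in DMSO diluted to 10^-4 M final in 1:1 v/v 50 mM phosphate buffer (pH 7.4)/MeOH containing 5 × 10^-4 M L-cysteine. Held 1 h at 37 °C, then treated with Griess reagent. Nitrite reported as % NO2- (mol/mol).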
# [5] = molecular target: T4, Alpha-1B adrenergic receptor (Homo sapiens, UniProt P35368); test: Inhibition of [3H]-prazosin binding to cloned human Alpha-1B adrenergic receptor in CHO cells (chinese hamster ovary cells); assay type: cell-based; method in brief: as §2
# T4 sequence (P35368 whole entry): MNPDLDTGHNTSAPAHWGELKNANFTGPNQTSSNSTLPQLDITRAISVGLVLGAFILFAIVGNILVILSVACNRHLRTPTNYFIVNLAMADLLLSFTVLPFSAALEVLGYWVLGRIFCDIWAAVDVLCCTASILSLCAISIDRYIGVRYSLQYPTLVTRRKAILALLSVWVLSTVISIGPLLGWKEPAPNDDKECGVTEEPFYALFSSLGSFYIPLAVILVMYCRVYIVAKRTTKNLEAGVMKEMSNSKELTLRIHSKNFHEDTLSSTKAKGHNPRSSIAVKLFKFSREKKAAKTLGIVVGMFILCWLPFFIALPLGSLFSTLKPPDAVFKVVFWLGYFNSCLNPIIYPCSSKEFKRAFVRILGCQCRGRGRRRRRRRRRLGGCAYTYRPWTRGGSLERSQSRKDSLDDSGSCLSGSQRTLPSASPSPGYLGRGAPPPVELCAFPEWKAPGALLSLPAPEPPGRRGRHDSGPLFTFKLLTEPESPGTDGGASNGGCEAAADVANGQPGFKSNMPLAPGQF
# [6] = molecular target: T5, 5-hydroxytryptamine receptor 1A (Homo sapiens, UniProt P08908); test: Inhibition of [3H]8-OH-DPAT binding to 5-hydroxytryptamine 1A receptor serotonergic receptor in human HeLa cells; assay type: cell-based
# T5 sequence (P08908 whole entry): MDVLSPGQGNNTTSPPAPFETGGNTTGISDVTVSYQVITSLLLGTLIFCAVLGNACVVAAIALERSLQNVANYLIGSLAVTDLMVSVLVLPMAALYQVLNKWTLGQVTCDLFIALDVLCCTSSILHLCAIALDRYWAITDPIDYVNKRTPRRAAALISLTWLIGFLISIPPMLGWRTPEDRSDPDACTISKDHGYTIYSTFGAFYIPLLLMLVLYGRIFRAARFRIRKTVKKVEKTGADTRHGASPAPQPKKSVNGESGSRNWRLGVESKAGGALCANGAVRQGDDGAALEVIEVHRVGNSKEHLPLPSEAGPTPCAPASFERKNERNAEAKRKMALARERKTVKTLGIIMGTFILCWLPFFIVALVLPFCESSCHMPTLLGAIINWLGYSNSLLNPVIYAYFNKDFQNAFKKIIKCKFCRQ
# Method in brief: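 Membranes from HeLa cells expressing the cloned human 5-HT1A receptor, [3H]-8-OH-DPAT competition binding.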
# [7] = molecular target: T6, Alpha-1D adrenergic receptor (Homo sapiens, UniProt P25100); test: Inhibition of [3H]-prazosin binding to cloned human Alpha-1D adrenergic receptor in CHO cells (chinese hamster ovary cells); assay type: cell-based; method in brief: as §2
# T6 sequence (P25100 whole entry): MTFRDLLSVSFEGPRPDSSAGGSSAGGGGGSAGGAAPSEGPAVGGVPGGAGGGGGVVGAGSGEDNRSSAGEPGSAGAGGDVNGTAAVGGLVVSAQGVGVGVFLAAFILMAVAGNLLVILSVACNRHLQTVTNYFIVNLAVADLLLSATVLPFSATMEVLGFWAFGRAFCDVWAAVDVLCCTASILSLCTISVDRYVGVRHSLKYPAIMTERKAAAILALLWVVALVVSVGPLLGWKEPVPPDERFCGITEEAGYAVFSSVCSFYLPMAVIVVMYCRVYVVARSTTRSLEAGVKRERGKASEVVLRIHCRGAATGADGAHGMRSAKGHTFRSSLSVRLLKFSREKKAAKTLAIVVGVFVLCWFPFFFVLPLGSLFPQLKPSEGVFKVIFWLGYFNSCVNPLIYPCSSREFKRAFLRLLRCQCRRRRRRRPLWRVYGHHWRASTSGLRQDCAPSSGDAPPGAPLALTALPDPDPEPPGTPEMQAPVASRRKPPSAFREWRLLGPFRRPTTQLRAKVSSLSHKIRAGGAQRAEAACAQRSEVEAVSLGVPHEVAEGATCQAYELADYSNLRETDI
# [8] = molecular target: T4, Alpha-1B adrenergic receptor; test: Inhibition of [3H]prazosin binding to cloned human Alpha-1B adrenergic receptor in CHO cells (chinese hamster ovary cells); assay type: cell-based; method in brief: as §2
# [9] = molecular target: T2, Adrenergic receptor alpha-2; test: Inhibition of [3H]- rauwolscine binding to alpha-2 adrenergic receptor in rat cerebral cortex; assay type: tissue-based; method in brief: as §1
Structure (SMILES),Kb [1] [nM],Ki [2] [nM],Ki [3] [nM],NO2- (mol/mol) [4] [%],Ki [5] [nM],Ki [6] [nM],Ki [7] [nM],Ki [8] [nM],Ki [9] [nM]
Cc1c(-c2ccccc2)oc2c(C(=O)NCCCN3CCN(c4ccccc4OCc4no[n+]([O-])c4C(N)=O)CC3)cccc2c1=O,10.7,359,1.8,5.28,15.9,1.2,20.4,–,–
Cc1c(-c2ccccc2)oc2c(C(=O)NCCCN3CCN(c4ccccc4OCCCO[N+](=O)[O-])CC3)cccc2c1=O,2.29,81.8,0.094,< 1,1.2,7.2,3.5,–,–
Cc1c(-c2ccccc2)oc2c(C(=O)NCCCN3CCN(c4ccccc4OCc4no[n+]([O-])c4C#N)CC3)cccc2c1=O,34.7,81.1,0.73,32.3,6.5,2.2,3.9,–,–

# Other lines, results leading:
Kb [1] [nM],Ki [2] [nM],Ki [3] [nM],NO2- (mol/mol) [4] [%],Ki [5] [nM],Ki [6] [nM],Ki [7] [nM],Ki [8] [nM],Ki [9] [nM],Structure (SMILES)
6.17,53.5,0.16,1.11,–,1.6,4.2,4.7,–,Cc1c(-c2ccccc2)oc2c(C(=O)NCCCN3CCN(c4ccccc4OCc4no[n+]([O-])c4C)CC3)cccc2c1=O
3.8,–,–,–,–,–,–,–,33.3,COc1ccccc1N1CCN(CCCNC(=O)c2cccc3c(=O)c(C)c(-c4ccccc4)oc23)CC1 [UPIDOSIN]
